Hep lipid drop: hepatic lipid droplet formation modulation | AML12 mouse hepatocytes, oleate lipid droplets, BODIPY imaging | inhibition, % at 6.5 µM | 240,000 compounds, 0.4% hits | AID 1656;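 active = lipid droplet intensity inhibited by at least 50%, with more than 500 cells counted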
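Technique: fluorescence imaging, 20x objective, two fields per well / Assay system: AML12 hepatocytes (mouse) / Measure: % inhibition of lipid droplet signal / Doses: 6.5 µM single-point dosing / Incubation: overnight exposure / Reagent: 100 µM oleic acid challenge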
ANO1 activ: mouse TMEM16A channel activation, primary screen; AID 623877; B-score at 10 µM; 340,000 compounds, 0.3% hits; HEK293 TMEM16A/YFP-H148Q/I152L, iodide quench fluorescence; stronger effect = lower value;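 active = fluorescence-ratio B-score plate-corrected deviation score at least 3 library SD below zero, with starting fluorescence score within 5 deviations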;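 also: channel opened by trigger with iodide after compound preincubation; score built on the fluorescence ratio of max minus min over baseline; more negative score means more quench and so TMEM16A activation or potentiation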
Target sequence (Q8BHY3 whole entry, looked up): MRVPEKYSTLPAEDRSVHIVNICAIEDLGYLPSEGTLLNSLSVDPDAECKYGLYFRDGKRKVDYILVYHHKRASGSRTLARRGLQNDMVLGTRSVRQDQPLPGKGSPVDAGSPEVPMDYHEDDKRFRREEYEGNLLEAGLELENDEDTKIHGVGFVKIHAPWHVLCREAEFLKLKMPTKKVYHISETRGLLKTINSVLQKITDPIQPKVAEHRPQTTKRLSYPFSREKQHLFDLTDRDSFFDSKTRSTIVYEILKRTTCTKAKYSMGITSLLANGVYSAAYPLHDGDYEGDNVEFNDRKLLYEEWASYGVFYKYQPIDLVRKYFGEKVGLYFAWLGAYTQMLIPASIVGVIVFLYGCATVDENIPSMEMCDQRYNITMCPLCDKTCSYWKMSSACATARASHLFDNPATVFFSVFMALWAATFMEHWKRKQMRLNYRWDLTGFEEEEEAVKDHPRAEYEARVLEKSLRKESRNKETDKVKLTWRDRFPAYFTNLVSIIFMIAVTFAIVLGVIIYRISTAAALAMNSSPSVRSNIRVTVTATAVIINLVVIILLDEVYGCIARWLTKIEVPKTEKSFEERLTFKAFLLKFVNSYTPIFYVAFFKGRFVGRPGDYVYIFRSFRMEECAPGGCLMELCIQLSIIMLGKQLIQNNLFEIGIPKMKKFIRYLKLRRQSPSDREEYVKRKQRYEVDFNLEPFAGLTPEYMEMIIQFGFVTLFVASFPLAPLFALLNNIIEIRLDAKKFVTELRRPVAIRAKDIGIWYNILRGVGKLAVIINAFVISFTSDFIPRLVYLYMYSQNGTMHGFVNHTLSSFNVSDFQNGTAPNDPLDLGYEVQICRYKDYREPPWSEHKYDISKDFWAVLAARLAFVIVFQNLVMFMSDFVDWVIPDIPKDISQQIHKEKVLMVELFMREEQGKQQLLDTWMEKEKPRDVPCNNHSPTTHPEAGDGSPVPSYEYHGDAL
CHOP inh: inhibitors of CHOP induction in ER stress response; CHO-K1 CHOP-promoter luciferase, tunicamycin-induced, 15-18 h; 220,000 compounds, 3.8% hits; inhibition, % at 10 µM;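 active = compounds that reduced the stress-induced luciferase reporter signal by more than about 70% of percent inhibition, limit read from the data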;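 also: 0% = tunicamycin plus vehicle and 100% = wells without tunicamycin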
UPR CHOP act: activators of apoptotic arm of unfolded protein response (CHOP); 330,000 compounds, 0.34% hits; AID 449763; activation, % at 10 µM; CHO-CHOP luciferase reporter, UPR activation, luminescence; percent of tunicamycin response over DMSO baseline;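 active = at 10 µM dose, activation of 40% or more, normalized to positive control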;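 also: 100% = tunicamycin at 10 µg/mL and 0% = DMSO alone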
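Assay system: CHO-CHOP cells, stable luciferase reporter of PERK-eIF2a-CHOP signalling / Buffer or medium: F12 plus 10% serum / Compound dosing: one dose, 10 µM in 0.5% DMSO / Times: 6 h compound treatment, 37 °C / Technique: luciferase luminescence / Read-out: % reporter activation, DMSO baseline versus tunicamycin full activation / Benchmarks: tunicamycin and DMSO controls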
TMEM16A inh: inhibitors of mouse TMEM16A calcium-activated chloride channel. AID 588511. Q8BHY3. normalized B-score (activity score, 25-100; higher = stronger inhibition) at 10 µM. 310,000 compounds, 1.2% hits. HEK293 TMEM16A/YFP iodide influx fluorescence, ionomycin;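 active = ratio plate-corrected score three or more library SD toward inhibition, starting fluorescence score within five deviations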;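 also: score derived from kinetic fluorescence span divided by baseline fluorescence per well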
UPR XBP1 act: adaptive UPR (XBP1) activation; CHO-XBP1 luciferase reporter, IRE1-XBP1 UPR activation, luminescence; percent of tunicamycin response, DMSO as zero; activation, % at 20 µM; 330,000 compounds, 0.33% hits; AID 463104;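 active = versus positive control, 20 µM dose yields 30% or more activation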;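 also: 100% = tunicamycin at 10 µg/mL and 0% = DMSO only wells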
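Material: CHO cell line with stable XBP1 luciferase reporter; buffer or medium: F12 medium containing 10% fetal bovine serum; compound: single point, 20 µM final compound, 1% DMSO; incubation: 6 h treatment, 37 °C; measured by: glow luminescence from Steady-Glo reagent; evaluation: activation, % of tunicamycin; control set: tunicamycin high, DMSO low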
TMEM16A reconf: reconfirmed blocker of mouse TMEM16A calcium-activated chloride channel. HEK293 TMEM16A/YFP-H148Q, iodide quench fluorescence; ionomycin added to raise cell calcium. 2,300 compounds, 39% hits. shares compounds with TMEM16A inh. inhibition, % at 10 µM;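 active = mean duplicate percent inhibition, scaled so buffer wells are 0 and the reference blocker 100, over three buffer SD above buffer mean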
HEK293 Ca mobil: alters calcium mobilization in TMEM16A HEK293 cells, counter-screen; 2,300 compounds, 2% hits; TMEM16A/YFP HEK293, Fluo4 calcium mobilization; shares compounds with TMEM16A inh; calcium response (% of ionomycin), % at 10 µM;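 active = duplicate-averaged calcium signal over 20% of the ionomycin maximum, relative to buffer baseline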;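 also: each well's signal is peak minus trough fluorescence divided by its pre-addition baseline; 0% = buffer wells and 100% = ionomycin wells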
YFP-HEK293 quench: acts in parental YFP-HEK293 cells lacking TMEM16A, counter-screen; shares compounds with TMEM16A inh; iodide YFP quench, ionomycin; YFP ratio F(max-min)/F0 at 10 µM; 2,300 tested, under 10 active;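 active = yellow fluorescent protein signal ratio exceeding the buffer control mean by over 5 SD of those controls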;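 also: ratio is mean of duplicate wells from kinetic YFP trace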
ClC-1 inh: selectivity of TMEM16A inhibitors: inhibition of rat ClC-1 chloride channel; shares compounds with TMEM16A inh; ratio percent, % at 10 µM; 2,300 tested, under 10 active; CHO ClC-1-YFP, iodide influx fluorescence quench; iodide control reads 0, buffer control 100;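 active = duplicate-mean ratio percent above the mean of iodide-only control wells, which defines zero, plus 5 of their SD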;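 also: higher percent means stronger block of ClC-1 iodide influx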
Numbers without * were called inactive; i = inactive; . = no result shown. Only some compounds are listed: those with a hit (about 4.2% of all), similar ones and a draw of the others.

SMILES | Hep lipid drop | ANO1 activ | CHOP inh | UPR CHOP act | TMEM16A inh | UPR XBP1 act | TMEM16A reconf | HEK293 Ca mobil | YFP-HEK293 quench | ClC-1 inh
Cc1cccc(-n2cnc3cc(C(=O)N4CCCCC4)ccc32)c1 | . | i | 23 | 4 | 25* | -2 | i | i | -1.1 | 0
COc1ccc(-c2ccc(-c3nnc(Cc4ccc(OC)c(OC)c4)o3)cc2)cc1 | . | i | 21 | 0 | 25* | -1 | i | i | -1.3 | -2
O=C(Cn1c(=O)n(-c2cccc(C(F)(F)F)c2)c(=O)c2sccc21)NCC1CCCO1 (stereo not given) | -16 | i | . | -1 | 25* | -2 | i | i | -1.2 | 2
COc1ccccc1N1C(=O)CC(Sc2ccccc2N)C1=O (stereo not given) | 4 | i | -2 | 1 | i | -5 | . | . | . | .
Cn1c(SCC(=O)Nc2ccc3c(c2)n(C)c(=O)n3C)nnc1-c1ccncc1 | -9 | i | . | -1 | i | -3 | i | i | -1.2 | -2
CNC(=O)c1cc(C(=O)c2ccc(F)cc2C(F)(F)F)c[nH]1 | . | i | . | 0 | i | -2 | . | . | . | .
Cc1ccc(S(=O)(=O)Nc2ccc(Cl)cc2C(=O)c2ccccc2)cc1 | -7 | i | 21 | -1 | 25* | 0 | i | i | -0.86 | -6
CCSc1nc(C)cc(C)c1S(=O)(=O)c1ccccc1C | -56 | i | 71* | 1 | 100* | -5 | i | i | -1.1 | -6
CSc1ccc(-c2nc(CSCC(=O)NC3CC3)c(C)o2)cc1 | 0 | i | . | -6 | i | -6 | . | . | . | .
Cc1ccc(CNS(=O)(=O)N(C)C)cc1 | 7 | i | -4 | -1 | i | 0 | . | . | . | .
CC(C)c1ccc(S(=O)(=O)/N=C2\C=C(NS(=O)(=O)c3ccccc3)C(=O)c3ccccc32)cc1 | -8 | i | . | . | 100* | . | 91%* | i | -0.92 | -24
CN1CCN(C(=O)NC2CCCN2S(=O)(=O)c2ccc(Cl)cc2)CC1 (stereo not given) | 5 | i | 20 | -2 | i | 1 | i | i | -1 | -2
COc1cc(/C=N/NC(=O)c2nonc2C)ccc1O | 29 | i | -16 | 3 | i | 2 | i | i | -0.89 | 2
Cc1ccc(C)n1-n1c(C)nc2sc(-c3ccccc3)cc2c1=O | -14 | i | 77* | 2 | 100* | -4 | i | i | -0.94 | 2
O=S(=O)(c1ccccc1)N1CCN=C1SCc1c(F)cccc1Cl | -1 | i | . | 1 | 100* | 1 | i | i | -1 | -4
N#Cc1c(-c2ccccc2)nc(SCc2ccc(Cl)cc2)[nH]c1=O | -3 | i | . | -2 | 100* | -1 | i | i | -1.2 | -18
CCOc1[nH]n(-c2ccccc2)c(=O)c1C=Nc1ccccc1 | 0 | i | 39 | 0 | i | 1 | . | . | . | .
Cc1cccc(C(=O)OCC(=O)Nc2ccc(N3CCCCC3)cc2)c1O | 0 | i | 43 | 1 | i | 7 | i | i | -1.2 | -16
COC(=O)CNC(c1ccccc1)c1cc(Br)ccc1NC(=O)OCc1ccccc1 (stereo not given) | . | i | 46 | 0 | i | -2 | i | i | -1 | -7
CCN(CC)S(=O)(=O)c1cccc(C(=O)OCC(=O)c2ccc3c(c2)OCCO3)c1 | -42 | i | 18 | 1 | 25* | -1 | 16%* | i | -0.53 | -7
CN1CCN(/C=N/c2c(C#N)cnn2Cc2ccccc2)CC1 | . | i | 19 | -2 | 25* | -2 | i | i | -1 | -4
CC1Cc2ccccc2N1C(=O)COC(=O)c1ccc(Br)o1 (stereo not given) | 10 | i | 1 | 0 | i | -2 | . | . | . | .
CCCOc1ccccc1Cn1c(=O)oc2ccc(C)cc21 | -24 | i | 81* | -1 | 100* | -3 | i | i | -1.1 | -10
CCC(Sc1ccc2nnc(-c3ccc(OC)c(OC)c3)n2n1)C(=O)O (stereo not given) | 15 | i | 27 | -2 | 100* | -1 | i | i | -0.79 | -6
CCOc1cc(/C=C2/NC(=O)N(CC(=O)Nc3cccc(C)c3)C2=O)ccc1O | -25 | i | 43 | 0 | i | 1 | . | . | . | .
SMILES | Hep lipid drop | ANO1 activ | CHOP inh | UPR CHOP act | TMEM16A inh | UPR XBP1 act | TMEM16A reconf | HEK293 Ca mobil | YFP-HEK293 quench | ClC-1 inh
CNC(=O)c1c(NC(=O)c2ccc(S(=O)(=O)N3CCCc4ccccc43)cc2)sc2c1CCN(C)C2 | -8 | i | -11 | 0 | i | 11 | i | i | -0.85 | -2
CCOc1cc(/C=N/NC(=O)c2ccc(CN3CCOCC3)cc2)ccc1OCc1ccccc1 | -16 | i | 59 | 5 | 25* | 1 | 21%* | i | -1 | -10
c1ccc(C(Cc2nc(-c3ccncc3)no2)c2ccccc2)cc1 | -9 | i | . | 2 | 100* | 2 | 24%* | i | -0.99 | -20
N#Cc1c(F)cccc1NCc1cccnc1 | . | i | . | 1 | i | -1 | . | . | . | .
O=C(CCNC(=O)c1ccccc1)NCCc1ccc(Cl)cc1 | -14 | i | . | 1 | i | 0 | . | . | . | .
N#Cc1nc(Cc2cccc3ccccc23)oc1NCc1ccc(F)cc1 | -15 | i | 71* | 0 | 100* | -2 | i | i | -0.91 | 3
O=C(N/C(=C/c1cn(-c2ccccc2)nc1-c1ccccc1)C(=O)N1CCOCC1)c1ccc(Cl)cc1Cl | -30 | i | 48 | 4 | i | -2 | . | . | . | .
CCc1ccc(-c2nnn(CC(=O)N(C3CCCC3)C3CCS(=O)(=O)C3)n2)cc1 (stereo not given) | . | i | . | 2 | . | -2 | . | . | . | .
Clc1ccc2nc3c4ccccc4cnn3c2c1 | -5 | i | 30 | 3 | i | 1 | . | . | . | .

Assay outcomes as filed in PubChem.
